The source made the active and inactive calls. The calls are words filed in the database; no cut-off is given here.
Tests used:
[1] = molecular target: Toll-like receptor 3 (Homo sapiens) (UniProt O15455); assay: Antagonist activity at human TLR3 expressed in HEK293 cells assessed as decrease in poly I:C-induced NF-kappaB activation-mediated SEAP production at 10^-9 to 10^-5 M after 24 hrs by Quanti-blue-based assay; format: cell-based
Outline: (§1)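 HEK293 cells stably carrying a human TLR plus an NF-κB-driven SEAP reporter, seeded 5×10^4/well for 24 h at 37 °C, then stimulated: Pam3CSK4 100 µg/mL (TLR1/2), Pam2CSK4 100 µg/mL, poly I:C 5 µg/mL (TLR3), LPS 20 ng/mL (TLR4), flagellin 100 ng/mL (TLR5), R848 1 µg/mL (TLR7, TLR8), CpG-ODN2006 1 µg/mL (TLR9). After 24 h with compound, supernatant mixed with QUANTI-Blue, 1 h 37 °C, OD 620 nm.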

[2] = molecular target: Toll-like receptor 9 (Homo sapiens) (UniProt Q9NR96); assay: Antagonist activity at human TLR9 expressed in HEK293 cells assessed as decrease in CpG-ODN2006-induced NF-kappaB activation-mediated SEAP production at 10^-9 to 10^-5 M after 24 hrs by Quanti-blue-based assay; format: cell-based; outline: as §1
Sequence of Toll-like receptor 9 (Homo sapiens) (Q9NR96 whole entry): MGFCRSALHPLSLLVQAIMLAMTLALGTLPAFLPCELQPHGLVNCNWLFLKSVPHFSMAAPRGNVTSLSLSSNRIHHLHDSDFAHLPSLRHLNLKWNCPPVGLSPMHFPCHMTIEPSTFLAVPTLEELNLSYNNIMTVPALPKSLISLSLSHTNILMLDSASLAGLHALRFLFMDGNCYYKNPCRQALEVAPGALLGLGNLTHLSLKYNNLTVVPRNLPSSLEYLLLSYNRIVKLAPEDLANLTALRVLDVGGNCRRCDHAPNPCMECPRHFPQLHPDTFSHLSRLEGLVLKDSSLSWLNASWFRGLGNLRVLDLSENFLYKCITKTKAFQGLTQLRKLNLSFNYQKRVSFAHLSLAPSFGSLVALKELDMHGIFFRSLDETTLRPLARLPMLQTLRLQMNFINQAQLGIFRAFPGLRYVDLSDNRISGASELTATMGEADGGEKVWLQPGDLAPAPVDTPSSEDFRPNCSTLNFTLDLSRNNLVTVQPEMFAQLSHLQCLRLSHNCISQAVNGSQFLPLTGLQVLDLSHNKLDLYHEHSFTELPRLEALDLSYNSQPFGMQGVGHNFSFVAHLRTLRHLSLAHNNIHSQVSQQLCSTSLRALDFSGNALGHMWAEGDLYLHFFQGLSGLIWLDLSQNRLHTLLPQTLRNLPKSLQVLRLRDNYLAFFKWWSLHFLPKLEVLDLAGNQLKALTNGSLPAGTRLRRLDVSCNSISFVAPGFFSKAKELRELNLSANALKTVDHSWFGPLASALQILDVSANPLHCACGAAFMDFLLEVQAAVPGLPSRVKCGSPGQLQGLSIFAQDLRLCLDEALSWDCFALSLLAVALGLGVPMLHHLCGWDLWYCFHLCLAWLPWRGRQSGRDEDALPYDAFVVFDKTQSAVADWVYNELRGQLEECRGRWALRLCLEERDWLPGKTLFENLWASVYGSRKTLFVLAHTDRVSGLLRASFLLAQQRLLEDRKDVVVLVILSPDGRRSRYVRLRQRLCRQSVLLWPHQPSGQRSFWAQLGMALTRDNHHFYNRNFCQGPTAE

[3] = molecular target: T1, Toll-like receptor 7 (Homo sapiens) (UniProt Q9NYK1); assay: Antagonist activity at human TLR7 expressed in HEK293 cells assessed as decrease in R848-induced NF-kappaB activation-mediated SEAP production at 10^-9 to 10^-5 M after 24 hrs by Quanti-blue-based assay; format: cell-based; outline: as §1
T1 sequence (whole entry): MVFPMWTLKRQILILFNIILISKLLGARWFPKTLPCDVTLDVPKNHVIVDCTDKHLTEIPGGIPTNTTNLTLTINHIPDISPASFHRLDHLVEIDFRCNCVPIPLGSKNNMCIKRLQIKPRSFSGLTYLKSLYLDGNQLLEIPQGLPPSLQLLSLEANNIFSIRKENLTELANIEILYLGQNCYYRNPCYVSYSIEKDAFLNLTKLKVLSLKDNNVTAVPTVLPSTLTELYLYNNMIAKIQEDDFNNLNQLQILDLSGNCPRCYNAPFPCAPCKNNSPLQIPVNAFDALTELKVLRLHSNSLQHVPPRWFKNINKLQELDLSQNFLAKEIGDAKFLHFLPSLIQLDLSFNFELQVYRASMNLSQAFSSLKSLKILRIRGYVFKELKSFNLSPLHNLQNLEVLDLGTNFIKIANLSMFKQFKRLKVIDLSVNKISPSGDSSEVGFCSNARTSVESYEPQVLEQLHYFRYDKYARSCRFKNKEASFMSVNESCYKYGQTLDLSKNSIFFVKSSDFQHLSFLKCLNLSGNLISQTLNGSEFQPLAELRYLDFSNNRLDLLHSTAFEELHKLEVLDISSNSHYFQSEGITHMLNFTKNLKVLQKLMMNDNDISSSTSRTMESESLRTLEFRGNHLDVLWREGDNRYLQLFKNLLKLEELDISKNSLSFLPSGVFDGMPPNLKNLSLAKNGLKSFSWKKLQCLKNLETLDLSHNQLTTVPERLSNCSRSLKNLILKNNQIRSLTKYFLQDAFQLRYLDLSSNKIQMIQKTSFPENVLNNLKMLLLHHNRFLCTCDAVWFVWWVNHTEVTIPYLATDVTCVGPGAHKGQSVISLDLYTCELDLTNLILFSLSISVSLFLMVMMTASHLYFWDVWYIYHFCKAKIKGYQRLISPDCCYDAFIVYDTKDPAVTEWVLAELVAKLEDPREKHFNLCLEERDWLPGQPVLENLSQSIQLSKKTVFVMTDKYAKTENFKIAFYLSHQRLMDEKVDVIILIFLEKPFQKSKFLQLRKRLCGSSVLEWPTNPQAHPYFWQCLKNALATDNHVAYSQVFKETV

[4] = Inhibition of IFN-gamma-induced NFkappaB activation in mouse RAW264.7 cells assessed as reduction in nitric oxide production after 18 hrs by DAN assay; format: cell-based; settings: RAW264.7, 18 h
Outline: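 Mouse RAW 264.7 macrophages stimulated with IFN-γ alongside compound; NF-κB-mediated NO output measured by the 2,3-diaminonaphthalene (DAN) nitrite assay.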

[5] = Inhibition of LPS-induced NFkappaB activation in mouse RAW264.7 cells assessed as reduction in nitric oxide production after 18 hrs by DAN assay; format: cell-based; settings: RAW264.7, 18 h
Outline: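 RAW 264.7 cells at 2×10^5 cells/mL, 24 h, medium refreshed, then LPS 100 ng/mL with or without graded compound for 18 h; nitrite in medium reacted with 2,3-diaminonaphthalene (0.05 mg/mL in 0.62 M HCl), 15 min in dark, as NO readout. n = 3, mean ± SD.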

[6] = molecular target: MAP kinase p38 (Mus musculus) (UniProt P47811+O08911+Q9WUI1+Q9Z1B7); assay: Inhibition of LPS-induced p38 MAPK phosphorylation in mouse RAW264.7 cells at 1 to 10 uM preincubated for 1 hr followed by LPS stimulation for 15 to 30 mins by Western blot method; format: cell-based
Outline: (§2)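 RAW 264.7 cells, 3×10^6 per dish overnight, pretreated 1 h with 1, 5 or 10 µM, then LPS 100 ng/mL for 15 or 30 min; nuclear/cytoplasmic lysates (20–30 µg) run on 10% SDS-PAGE, immunoblotted for phospho/total proteins, GAPDH loading control, ECL, densitometry; three independent experiments.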

RAW264.7 = assay: Inhibition of LPS-induced JNK phosphorylation in mouse RAW264.7 cells at 1 to 10 uM preincubated for 1 hr followed by LPS stimulation for 15 to 30 mins by Western blot method; format: cell-based; outline: as §2
[7] = molecular target: Tyrosine-protein kinase SYK (Homo sapiens) (UniProt P43405); assay: Inhibition of wild-type human partial length SYK (D354 to N635 residues) expressed in bacterial expression system assessed as residual activity at 10 uM by Kinomescan method
[8] = molecular target: Mitogen-activated protein kinase 15 (Homo sapiens) (UniProt Q8TD08); assay: Inhibition of wild-type human partial length ERK8 (M1 to P437 residues) expressed in bacterial expression system assessed as residual activity at 20 uM by Kinomescan method relative to control
Sequence of Mitogen-activated protein kinase 15 (Homo sapiens) (Q8TD08 whole entry, the tested form may be a part): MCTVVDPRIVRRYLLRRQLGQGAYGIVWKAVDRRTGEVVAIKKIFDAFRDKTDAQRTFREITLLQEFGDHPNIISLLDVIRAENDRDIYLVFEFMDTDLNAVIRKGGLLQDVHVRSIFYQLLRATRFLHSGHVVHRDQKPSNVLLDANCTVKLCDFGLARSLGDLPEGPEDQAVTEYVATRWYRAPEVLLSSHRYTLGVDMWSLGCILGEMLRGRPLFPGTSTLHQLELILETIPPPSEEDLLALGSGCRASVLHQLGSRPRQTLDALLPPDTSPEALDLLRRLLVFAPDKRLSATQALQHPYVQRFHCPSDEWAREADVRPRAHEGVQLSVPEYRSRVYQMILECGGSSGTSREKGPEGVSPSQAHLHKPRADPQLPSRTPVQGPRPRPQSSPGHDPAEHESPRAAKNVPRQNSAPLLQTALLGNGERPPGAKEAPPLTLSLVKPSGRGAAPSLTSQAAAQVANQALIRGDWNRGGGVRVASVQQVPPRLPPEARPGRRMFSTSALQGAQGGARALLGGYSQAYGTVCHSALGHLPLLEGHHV

HeLa [9] = assay: Growth inhibition of human HeLa cells after 48 hrs by WST1 assay; format: functional
HMEC = assay: Cytotoxicity against HMEC up to 40 uM after 24 to 48 hrs by WST1 assay; format: cell-based; settings: human
HeLa [10] = assay: Cell cycle arrest in human HeLa cells assessed as accumulation at S phase at 5 uM after 24 hrs by propidium iodide staining based flow cytometry (reference value: 34.9%); format: functional
Outline: (§3)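 HeLa cells, 3×10^5/well, attached overnight, switched to serum-free medium for synchronisation, then DMSO or 5, 10, 20 µM for 24 h; cells fixed, PI-stained, G0/G1, S and G2/M fractions by flow cytometry; n = 3, mean ± SD.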

HeLa [11] = assay: Cell cycle arrest in human HeLa cells assessed as accumulation at S phase at 10 uM after 24 hrs by propidium iodide staining based flow cytometry (reference value: 34.9%); format: functional; outline: as §3

Sequence of Toll-like receptor 3 (Homo sapiens) (O15455 whole entry): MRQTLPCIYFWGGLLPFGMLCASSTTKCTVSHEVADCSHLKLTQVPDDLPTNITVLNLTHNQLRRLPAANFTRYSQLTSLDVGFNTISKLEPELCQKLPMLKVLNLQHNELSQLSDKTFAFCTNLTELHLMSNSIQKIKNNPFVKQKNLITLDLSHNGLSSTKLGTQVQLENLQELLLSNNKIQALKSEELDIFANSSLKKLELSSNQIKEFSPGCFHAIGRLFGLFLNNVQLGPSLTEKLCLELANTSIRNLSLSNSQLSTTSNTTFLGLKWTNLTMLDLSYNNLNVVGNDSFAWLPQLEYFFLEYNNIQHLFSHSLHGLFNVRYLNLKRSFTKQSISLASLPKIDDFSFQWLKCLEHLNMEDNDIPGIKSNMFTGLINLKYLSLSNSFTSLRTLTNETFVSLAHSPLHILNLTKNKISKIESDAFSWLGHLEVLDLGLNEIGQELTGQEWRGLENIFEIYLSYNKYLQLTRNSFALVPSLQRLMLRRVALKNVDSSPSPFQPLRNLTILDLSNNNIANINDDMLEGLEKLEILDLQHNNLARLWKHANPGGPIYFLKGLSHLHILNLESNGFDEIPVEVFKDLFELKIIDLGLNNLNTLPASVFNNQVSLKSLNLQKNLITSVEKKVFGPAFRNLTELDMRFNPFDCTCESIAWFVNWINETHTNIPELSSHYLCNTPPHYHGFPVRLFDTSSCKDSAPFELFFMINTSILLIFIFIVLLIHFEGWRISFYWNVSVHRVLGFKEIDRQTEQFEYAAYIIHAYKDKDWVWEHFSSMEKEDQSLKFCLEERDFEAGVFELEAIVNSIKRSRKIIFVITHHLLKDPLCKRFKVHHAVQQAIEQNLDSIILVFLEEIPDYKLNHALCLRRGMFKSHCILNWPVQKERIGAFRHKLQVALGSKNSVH

In the case of `O=C(NNC(=O)c1csc(-c2ccc(Cl)cc2Cl)n1)c1ccccn1`, the inhibition [1] is reported as “Active”, the inhibition [2] is reported as “Active” and the inhibition [3] is reported as “Active”. The IC50 [4] was 79 nM, the IC50 [5] was 80 nM and the inhibition [6] was “inactive”. For the same compound, the inhibition (RAW264.7) was “inactive”, the inhibition [7] was “inactive” and the Activity [8] was 44%. For the same compound, the GI50 (HeLa [9]) was 1350 nM, the Activity (HMEC) was “Non-Toxic” and the Activity (HeLa [10]) was 48.4%. The Activity (HeLa [11]) was 41.7%.

From ChEMBL document CHEMBL4190396, “Discovery of Novel Small-Molecule Inhibitors of NF-κB Signaling with Antiinflammatory and Anticancer Properties” (J Med Chem, 2018)
